Results taken from the RNAGym collection of RNA variant scans (doi:10.1126/science.aae0568).
This sample holds only a part of the variants without activity.

B1: tRNA (parent)
chain: GUUCCGUUGGCGUAAUGGUAACGCGUCUCCCUCCUAAGGAGAAGACUGCGGGUUCGAGUCCCGUACGGAACG

Variants of: B1
Assay: yeast fitness relative to wild type (ratio to wild type); higher = fitter; tRNA-Arg(CCU), competitive growth, 37 C, YPD
Summary of the method: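 For this measurement, the tRNA-Arg(CCU) gene was varied by chemical synthesis at a 3% per-site mutation rate across 69 sites, and each variant was placed at the native genomic locus in Saccharomyces cerevisiae. The pooled strains went through a 24-hour competition in YPD at 37°C in six parallel replicates, with amplicons from start and end populations read by 100-nucleotide paired-end sequencing. Darwinian fitness relative to wild type followed from the change in each genotype's frequency. Genotypes needed ≥ 100 starting reads, and estimates < 0.5 were set to 0.5.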
Work on A37U A45G yielded a yeast fitness of 0.777.
Work on A37U A45C yielded a yeast fitness of 0.64.
With A37U C62U G67A the yeast fitness was ≤ 0.5.
For A37C G38C C55U, the yeast fitness was ≤ 0.5.
Variant A37C C46U has a yeast fitness of 0.946.
In the case of A36U G63C, the yeast fitness is reported as ≤ 0.5.
Work on G38A A45G G52A C61G yielded a yeast fitness of 0.679.
A37U C55U gave a yeast fitness of 0.594.
Work on A37U C55G yielded a yeast fitness of 0.609.
In the case of A37U C55A, the yeast fitness is reported as ≤ 0.5.
Work on A37U A57C G58A A69U A70C yielded a yeast fitness of 0.542.
With A37G A45C C61G A70U the yeast fitness was ≤ 0.5.
In the case of A37C G39C G50C, the yeast fitness is reported as ≤ 0.5.
With A37C G41A A70C the yeast fitness was ≤ 0.5.
For A36U G48A C49A G68A, the yeast fitness was ≤ 0.5.
A36U C62G showed a yeast fitness of 0.623.
In the case of A37G G68A A69G, the yeast fitness is reported as ≤ 0.5.
With A37U A69U the yeast fitness was 0.723.
A37U A69C showed a yeast fitness of 0.796.
In the case of A37U U47A C62U, the yeast fitness is reported as 0.531.
G38A C49A A70U showed a yeast fitness of 0.729.
In the case of A37U G67C, the yeast fitness is reported as 0.619.
In the case of A37U A40U G67C, the yeast fitness is reported as 0.563.
Work on A37U A70G yielded a yeast fitness of 0.72.
A37U A70C gave a yeast fitness of 0.917.
For G38A A43G A69C, the yeast fitness was ≤ 0.5.
A37U G58C gave a yeast fitness of 0.789.
Variant A37G A65C has a yeast fitness of 0.942.
A37C C46U A69C gave a yeast fitness of 0.682.
In the case of A37G G41C A43U C66U A69C, the yeast fitness is reported as ≤ 0.5.
For A37U U54C U64A A69U, the yeast fitness was ≤ 0.5.
Work on A37G G63C yielded a yeast fitness of 0.66.
With A37G G63A the yeast fitness was 0.62.
A37C A65C showed a yeast fitness of 0.797.
With G38A A45C A69U the yeast fitness was 0.684.
In the case of A37U A42G A69C, the yeast fitness is reported as ≤ 0.5.
For A37U A42G A69U, the yeast fitness was ≤ 0.5.
A37G C60U gave a yeast fitness of 0.631.
A37G C60A gave a yeast fitness of 0.661.
In the case of A37G C60G, the yeast fitness is reported as ≤ 0.5.
With A37G G63C G68C the yeast fitness was ≤ 0.5.
In the case of G38A C60A, the yeast fitness is reported as 0.646.
G38A C60G showed a yeast fitness of 0.623.
For A37G U53C G58A G68A, the yeast fitness was ≤ 0.5.
Work on A37C G58A yielded a yeast fitness of 0.844.
With A36U U47C G52C the yeast fitness was ≤ 0.5.
With A36U U59G A65U the yeast fitness was ≤ 0.5.
In the case of A37U U59A, the yeast fitness is reported as 0.706.
Work on A37G G51C C62G yielded a yeast fitness of 0.55.
For G38A A42U U54A, the yeast fitness was ≤ 0.5.
For A37U G38A U59A, the yeast fitness was ≤ 0.5.
With A37G C49G A57C the yeast fitness was 0.798.
For A37G A42U G48C C49U, the yeast fitness was 0.599.
With A36U C49U U54C the yeast fitness was ≤ 0.5.
In the case of A36U G39A A45G, the yeast fitness is reported as ≤ 0.5.
With A37U A43C U47C C60G the yeast fitness was ≤ 0.5.
For A37G A40G A43G G52C U59G, the yeast fitness was ≤ 0.5.
For A37U A40C A42G, the yeast fitness was ≤ 0.5.
With A36U G50A A69U the yeast fitness was ≤ 0.5.
A37U C49G showed a yeast fitness of 0.652.
In the case of A37U C49A, the yeast fitness is reported as 0.712.
A36U C62G G63A gave a yeast fitness of 0.569.
A36U G41A C49G showed a yeast fitness of 0.601.
In the case of A37G G51C C62G C66U, the yeast fitness is reported as ≤ 0.5.
In the case of A37C A57U, the yeast fitness is reported as 0.633.
In the case of A37G U53C C62G, the yeast fitness is reported as 0.594.
With G38A C61G G68C the yeast fitness was ≤ 0.5.
For A36U U47G C61A A70U, the yeast fitness was ≤ 0.5.
Work on A37U A42U G52C yielded a yeast fitness of 0.575.
A37G A42G A70U gave a yeast fitness of 0.539.
A37U G68A gave a yeast fitness of 0.736.
A37G U59C gave a yeast fitness of 0.741.
Work on A37U A43U G48C yielded a yeast fitness of 0.514.
With A37U A57C A69U A70C the yeast fitness was 0.775.
In the case of G38A C62A A65U C66U, the yeast fitness is reported as ≤ 0.5.
With A36U C66A the yeast fitness was ≤ 0.5.
With A37C A45U G51C the yeast fitness was ≤ 0.5.
G38A A69U showed a yeast fitness of 1.04.
G38A A70C gave a yeast fitness of 0.942.
In the case of G38A A70U, the yeast fitness is reported as 0.953.
In the case of G38A A70G, the yeast fitness is reported as 0.998.
For A37U C66G, the yeast fitness was ≤ 0.5.
For A36U C49U, the yeast fitness was 0.585.
For G38A C49U, the yeast fitness was 1.03.
For A37G C61A C66U, the yeast fitness was ≤ 0.5.
With A37C A43U A65U the yeast fitness was 0.651.
For A37C A43C A65U, the yeast fitness was 0.537.
A37U A65U showed a yeast fitness of 0.665.
With A37G A40G A45U the yeast fitness was 0.566.
For A36U G56A C66U, the yeast fitness was ≤ 0.5.
With A37G G56A C62A A70G the yeast fitness was ≤ 0.5.
In the case of A37G G39A A40G G41A A43G, the yeast fitness is reported as ≤ 0.5.
For A37G C55U G56A C66G, the yeast fitness was ≤ 0.5.
A36U U54C showed a yeast fitness of 0.559.
In the case of A37U G50C C66U, the yeast fitness is reported as 0.593.
With A36U C61U A65U the yeast fitness was ≤ 0.5.
In the case of G38A C60U G67C, the yeast fitness is reported as ≤ 0.5.
A37U G56A A65C gave a yeast fitness of 0.5.
Variant A37U G51A G52C U59C has a yeast fitness of 0.619.
In the case of A37C C62U C66G, the yeast fitness is reported as ≤ 0.5.
For A37C C62G A69C, the yeast fitness was ≤ 0.5.
In the case of A37U G52C, the yeast fitness is reported as ≤ 0.5.
G38A C62U showed a yeast fitness of 0.961.
In the case of A37G G56A G63A, the yeast fitness is reported as ≤ 0.5.
For A37G A45C, the yeast fitness was 0.78.
Variant A37G A45U has a yeast fitness of 0.684.
For A37G G39A C62A A69C, the yeast fitness was ≤ 0.5.
In the case of A37U G52A A57C C60A, the yeast fitness is reported as ≤ 0.5.
A37C A42C C46A gave a yeast fitness of 0.948.
Variant A37G A69U has a yeast fitness of 0.856.
In the case of A36U G51C U53C, the yeast fitness is reported as ≤ 0.5.
With A36U G39C A57U the yeast fitness was ≤ 0.5.
For A36U C60A A70U, the yeast fitness was ≤ 0.5.
G38A C66A showed a yeast fitness of 0.72.
With A37U A45U U47C the yeast fitness was ≤ 0.5.
G38A A42C gave a yeast fitness of 0.734.
For G38A A42U, the yeast fitness was 0.661.
For A36U G50A U59G, the yeast fitness was ≤ 0.5.
With A37U A43C U53A U54C the yeast fitness was ≤ 0.5.
Work on A37G G52A yielded a yeast fitness of 0.583.
With A37G G52C the yeast fitness was ≤ 0.5.
A36U G50C gave a yeast fitness of 0.587.
A37C C55U G63A G67C gave a yeast fitness of 0.617.
A36U G51A gave a yeast fitness of 0.61.
A36U G51C showed a yeast fitness of 0.612.
For A37G G50C U54A C61A, the yeast fitness was ≤ 0.5.
A37U A43G G63A G67C A70G gave a yeast fitness of 0.802.
For A36U G38A C49G C60G A70G, the yeast fitness was 0.592.
A37C G67A gave a yeast fitness of 0.696.
A37C G67C gave a yeast fitness of 0.846.
G38A C61U showed a yeast fitness of 0.931.
In the case of G38A A40U G58C, the yeast fitness is reported as 0.853.
In the case of A37C C49G A57C A70G, the yeast fitness is reported as 0.516.
In the case of A37C C49G A65C, the yeast fitness is reported as ≤ 0.5.
A37C C60A A70G gave a yeast fitness of 0.592.
With A37C G39C A65U the yeast fitness was ≤ 0.5.
A37C G52C gave a yeast fitness of 0.537.
For G38A C46G G56C, the yeast fitness was ≤ 0.5.
Variant A36U G50U A57U has a yeast fitness of 0.616.
Variant A37U G44A A70C has a yeast fitness of 0.614.
In the case of A37U G44A A70G, the yeast fitness is reported as ≤ 0.5.
In the case of A36U G48A C49A, the yeast fitness is reported as ≤ 0.5.
In the case of G38A C49U U54C, the yeast fitness is reported as ≤ 0.5.
With A37U C61A the yeast fitness was ≤ 0.5.
In the case of G38A A40C, the yeast fitness is reported as 0.624.
In the case of G38A A40G, the yeast fitness is reported as 0.82.
A37G G56A gave a yeast fitness of 0.825.
For A37C U59G, the yeast fitness was 0.712.
With A37G C61A G63C the yeast fitness was ≤ 0.5.
For A37C C46G G51A G52A, the yeast fitness was ≤ 0.5.
Work on A37G G68C yielded a yeast fitness of 0.665.
A37G G68A gave a yeast fitness of 0.88.
In the case of A36U G56A A69U, the yeast fitness is reported as ≤ 0.5.
In the case of A37U C49A C62U, the yeast fitness is reported as 0.579.
With A37G A45C C46A the yeast fitness was 0.579.
With A37C G52C C60G C61A C66U the yeast fitness was ≤ 0.5.
A37U C49U C61U showed a yeast fitness of 0.527.
For G38A C55A, the yeast fitness was 0.71.
Variant A37G A42G has a yeast fitness of 0.838.
For A37C C62U, the yeast fitness was 0.913.
Work on A36U U64C yielded a yeast fitness of 0.581.
For A37G A45U C60U A70G, the yeast fitness was ≤ 0.5.
A37C A43U U47C A69U showed a yeast fitness of 0.688.
In the case of A37G G38A C55U U59G, the yeast fitness is reported as ≤ 0.5.
For A37U G51C A57C, the yeast fitness was 0.552.
For A37U A40U G56C A69U, the yeast fitness was ≤ 0.5.
In the case of A37G A40U C55A, the yeast fitness is reported as 0.829.
